Many of the other results were omitted from the sample, so hits are more common in it than they were.
HCT116 bCat-KO – beta-catenin-lacking colon tumor cell growth suppression | HCT116 beta-catenin knockout viability, CellTiter-Glo, 60 h; stronger effect = lower value | viability, % at 10 µM | 1.5% of 140,000 active;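 active means viability at or under a set limit, the compound median less 4 SD, cut at about 6% in these data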;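 further: 0% = Hyamine 1622 control at 20 µM and 100% = untreated cell control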
H69AR inhibit – growth inhibitors of human H69AR lung tumor cells. H69AR lung tumor viability, ATP luminescence, 72 h; stronger effect = lower value. viability, % at 10 µM. 6% of 85,000 active. AID 598;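 active means viability at or below 40%; inactive means viability above 40%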;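 further: multidrug resistant small cell line overexpressing MRP-1 efflux transporter; 100% = mean luminescence of untreated control wells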
Fibroblast inh – blocks proliferation of human lung fibroblasts. AID 719. viability, % at 10 µM. 1.1% of 85,000 active. LL 47 human lung fibroblast viability, ATP luminescence; stronger effect = lower value;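 active means viability at or below 50% in the single dose screen; inactive means viability above 50%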;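 further: compound exposure lasted 72 h before the ATP readout; 100% = median luminescence of untreated cell-only wells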
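Material: human LL 47 lung fibroblast cells; quantity: 1,150 cells/well; medium: IMEM plus 15% FBS; doses: 0.1% DMSO in all compound wells; timing: overnight attachment after seeding, then 72 h compound exposure at 37 °C; detection: CellTiter-Glo luminescence; measure: % viability of median cell-only signal; controls: cell-only wells, no compound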
HCT116 PTEN-null – PTEN-deleted cell growth suppression; AID 827; 1.2% of 140,000 active; viability, % at 10 µM; HCT116 PTEN-null viability, CellTiter-Glo, 60 h; stronger effect = lower value;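 active means viability at or below a set limit, 4 SD under the median of all tested compounds, cut at about 3.7% in these data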;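 further: PTEN knockout HCT116 line with beta catenin targeted HCT116 as companion control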
HUVEC inhibit – human endothelial cell proliferation inhibition. HUVEC proliferation, CellTiter-Glo luminescence, 72 h; stronger effect = lower value. viability, % at 10 µM (by protocol). 1.1% of 86,000 active. AID 648;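 active means viability at or below 30%; inactive means viability above 30%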;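 further: 100% = median luminescence of DMSO-only cell control wells on each plate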
* = called active by the depositor; nt = no result shown.

SMILES | HCT116 bCat-KO | H69AR inhibit | Fibroblast inh | HCT116 PTEN-null | HUVEC inhibit
Cc1noc(C)c1C(=O)OCC(=O)NC1CC1 | 83 | nt | nt | 89 | nt
Cc1ccc(C=Nc2ccc(N(C)C)cc2)o1 | 5.4* | 68 | 106 | 38 | 90
Cc1ccc(C(=O)Oc2cc(C)n(C)c(=O)c2)cc1 | 87 | nt | nt | 99 | nt
O=C(CSc1ccc(Cl)cc1)Nc1cccc(-c2nc3ccccc3[nH]2)c1 | 86 | nt | nt | 68 | nt
O=C(Cc1ccccc1[N+](=O)[O-])NCCSCc1c(F)cccc1Cl | 93 | nt | nt | 97 | nt
CCOc1cc(NC(=O)c2ccco2)c(OCC)cc1NC(=O)CCc1ccc(OC)cc1 | nt | 33* | 84 | nt | 66
C=CCn1c(SCC(=O)NC(=O)c2cccc([N+](=O)[O-])c2)nnc1-c1ccccc1F | 96 | nt | nt | 94 | nt
O=C1C(Nc2ccccc2)=C/C(=N/S(=O)(=O)c2cccs2)c2ccccc21 | 2.0* | nt | nt | 1.7* | nt
O=c1c2ccccc2nc(COc2ccccc2)n1/N=C/c1cn[nH]c1-c1ccccc1 | 64 | nt | nt | 19 | nt
Cc1ccc(C(C)C)c(Oc2nnnn2-c2ccccc2)c1 | 56 | 30* | 87 | 62 | 84
O=C(Nc1ccc(F)cc1)c1nc[nH]c1C(=O)Nc1ccc([N+](=O)[O-])cc1 | 1.3* | nt | nt | 1.4* | nt
Nc1nonc1-c1nc2ccccc2n1Cc1ccccc1 | 29 | 17* | 62 | 26 | 54
O=c1c2c3c(sc2n2cnnc2n1-c1ccccc1)N(Cc1ccccc1)CCC3 | 111 | 98 | 112 | 116 | 86
Cc1c(/C=C(\C#N)c2nn(-c3ccccc3)c(N)c2C#N)c2ccccc2n1Cc1ccc(F)cc1 | 59 | 9.6* | 65 | 57 | 36
Cc1cc(C=O)c(C)n1-c1ccc(Oc2ccc([N+](=O)[O-])cn2)cc1 | 73 | nt | nt | 66 | nt
CCn1ncc(C2=NOC(C(=O)Nc3c(C)n(C)n(-c4ccccc4)c3=O)C2)c1C (stereo not drawn) | 103 | 98 | 101 | 101 | 49
CCOC(=O)C1=C(C)NC(=S)N(C(C)=O)C1c1ccc(Cl)cc1 (stereo not drawn) | 1.1* | 70 | 90 | 0.9* | 78
COc1ccc(NC(=O)/C(C#N)=C\c2cc(C)n(-c3ccc(Oc4ccc([N+](=O)[O-])cn4)cc3)c2C)cc1 | 54 | 33* | 63 | 43 | 68
Cc1ccc(N(CC(=O)NC2CCCC2)C(=O)c2c(C)noc2C)cc1C | 91 | 73 | 92 | 87 | 88
Cc1oc2cc3c(C(=O)N4CCN(c5ccccc5)CC4)c(C)oc3cc2c1C(=O)N1CCN(c2ccccc2)CC1 | nt | 79 | 102 | nt | 101
COC(=O)C1CCCN1C(=O)COc1ccc(Cl)cc1Br (stereo not drawn) | 67 | nt | nt | 74 | nt
O=C(OCc1cc(=O)n2c(n1)sc1ccccc12)c1ccc2c(=O)n3c(nc2c1)CCC3 | nt | 82 | 87 | nt | 96
O=C(Oc1ccccc1/C=C\C(=O)c1cc2ccccc2o1)c1cccc(F)c1 | 5.9* | nt | nt | 1.3* | nt
CCCCCCOc1ccc(/C=c2\s/c(=C(/C#N)C(=O)NCc3ccco3)n(-c3ccccc3)c2=O)cc1 | 4.7* | nt | nt | 7 | nt
Cc1ccc(-n2c(SCC(=O)N3Cc4ccccc4CC3C(=O)O)nnc2-c2cccnc2)c(C)c1 (stereo not drawn) | 91 | nt | nt | 101 | nt
SMILES | HCT116 bCat-KO | H69AR inhibit | Fibroblast inh | HCT116 PTEN-null | HUVEC inhibit
COc1ccc(CCN2C(=O)c3[nH]nc(-c4ccccc4O)c3C2c2ccccc2)cc1OC (stereo not drawn) | 24 | 39* | 90 | 27 | 78
C=C1C(=O)C=C2CN(C(=O)c3ccccc3)[C@@](Cc3ccc(F)cc3)(C(=O)OC)[C@@H]12 | 0.9* | nt | nt | 1.0* | nt
N#CC1=C(N)Oc2cc(O)ccc2C1c1ccncc1 (stereo not drawn) | 94 | 85 | 100 | 82 | 95
Clc1ccc(OCCCNCc2ccccc2)c(Br)c1 | 1.2* | nt | nt | 1.7* | nt
Cc1cccc(NC(=O)c2cc(NC(=O)c3ccco3)ccc2Cl)n1 | 83 | 84 | 94 | 77 | 89
Cc1ccc(C(=O)Nc2nc3ccc(S(C)(=O)=O)cc3s2)s1 | 87 | 38* | 101 | 85 | 85
Cc1ccc(-c2nn3c(C)nnc3s2)cc1NCc1c(F)cccc1Cl | 27 | 28* | 57 | 24 | 53
COc1cccc2cc(-c3nnc(SCC(=O)Nc4cc(C(F)(F)F)ccc4Cl)n3N)oc12 | 51 | 7.6* | 88 | 45 | 69
Cc1ccc(C2CC(c3cccc(Cl)c3)n3nc(N)nc3N2)cc1 (stereo not drawn) | 98 | 79 | 92 | 97 | 101
CCN(CC)c1ccc(NC(=O)c2cccc(F)c2)c(C)c1 | 16 | 28* | 52 | 22 | 60
CC1CCN(c2c(NCc3ccc(C(=O)N4CCN(C5CCCCC5)CC4)cc3)c(=O)c2=O)CC1 | 86 | nt | nt | 100 | nt
CN1CCc2c(sc3c2C(=O)NC(c2ccc(-c4cccc(Cl)c4)o2)N3)C1 (stereo not drawn) | nt | 3.3* | 94 | nt | 48
CCCc1nc(NCc2ccncc2)c2nnn(Cc3ccccc3F)c2n1 | 1.9* | 42 | 90 | 3.2* | 89
C=CCn1c(O)c(N=NC(=S)Nc2cccc(C)c2)c2ccccc21 | 13 | 22* | 52 | 14 | 48
O=C(O)c1ccccc1SC1CC(=O)N(c2ccccc2)C1=O (stereo not drawn) | 97 | nt | nt | 104 | nt
COc1ccc(-c2noc(-c3ccccc3C(=O)Nc3cccnc3)n2)cc1 | 86 | 76 | 95 | 80 | 87
COCCn1c(-c2ccccc2Cl)nc2c(c(=O)c3ccccc3n2C)c1=O | 60 | nt | nt | 59 | nt
COC(=O)C(C(=O)OC)C(C[N+](=O)[O-])c1ccc(OC)c(OC)c1 (stereo not drawn) | 65 | nt | nt | 84 | nt
CC(=O)N/C(=C/c1ccc2c(c1)OCO2)C(=O)NCCO | 91 | nt | nt | 91 | nt
N#Cc1cc2c(nc1SCC(=O)Nc1sc3c(c1C#N)CCC3)CCC2 | 104 | 34* | 86 | 88 | 57
CCOC(=O)c1c(CN2CCN(c3ccccc3)CC2)oc2ccc(O)cc12 | 86 | 31* | 92 | 70 | 27*
COc1cc(C(=O)Nc2ccc(-c3nc4cc(C)ccc4o3)c(O)c2)cc(OC)c1OC | 13 | 24* | 85 | 11 | 80
NC(=NCCc1ccccc1)NS(=O)(=O)c1ccc2ccccc2c1 | 86 | nt | nt | 83 | nt
CCOC(=O)c1[nH]c(C)c(C(=O)Nc2ccc(Cl)cc2)c1C | 90 | 91 | 102 | 94 | 101
Cc1oc2cc3c(C(=O)OCCN(C)C)c(C)oc3cc2c1C(=O)OCCN(C)C | nt | 109 | 89 | nt | 75
N#Cc1c(NC(=O)CSc2nnnn2C2CCCC2)sc2c1CCCC2 | 89 | 7.7* | 93 | 111 | 102

From PubChem
